Molecular target: Neuromedin-B receptor (Homo sapiens, UniProt P28336)
Experiment: Displacement of [125I]-(D-Tyr0)NMB from human neuromedin B receptor transfected in HEK293 cells
Method in brief: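 Whole-cell competition binding used 1 × 10⁶ HEK293 cells stably transfected with hNMBR, with 150 pM ¹²⁵I-[D-Tyr0]NMB (2200 Ci/mmol), in DMEM for 1 h at room temperature. Bound ligand was separated by filtration and total bound counts were measured. Day-to-day standard error was <30%; well-to-well variability was <10%.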

Neuromedin-B receptor, sequence (P28336 whole entry): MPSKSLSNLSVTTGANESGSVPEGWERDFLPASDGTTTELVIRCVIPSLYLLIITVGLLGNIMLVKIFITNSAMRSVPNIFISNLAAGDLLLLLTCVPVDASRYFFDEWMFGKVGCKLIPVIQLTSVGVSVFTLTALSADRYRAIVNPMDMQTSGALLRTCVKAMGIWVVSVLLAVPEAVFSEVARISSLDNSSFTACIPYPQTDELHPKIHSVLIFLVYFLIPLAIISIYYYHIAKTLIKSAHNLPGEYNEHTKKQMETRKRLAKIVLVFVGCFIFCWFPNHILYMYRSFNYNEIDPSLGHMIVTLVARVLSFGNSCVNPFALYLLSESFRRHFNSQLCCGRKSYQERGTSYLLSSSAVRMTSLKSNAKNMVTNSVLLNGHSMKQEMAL

Q: How did the IC50 turn out when `Cc1ccc2c(c1)NC(c1ccccc1C(F)(F)F)C1C(=O)CC(C)(C)CC1=N2` (configuration not stated) [3,3,8-trimethyl-11-(2-(trifluoromethyl)phenyl)-2,3,4,5,10,11-hexahydro-1H-dibenzo[b,e][1,4]diazepin-1-one] was run?
A: The IC50 was 250 nM.

Q: Which IC50 does the source give for `CSc1ccccc1C1Nc2cc(C)ccc2N=C2CC3(CCCC3)CC(=O)C21` (configuration not stated) [8'-methyl-11'-(2-(methylthio)phenyl)-4',5',10',11'-tetrahydrospiro[cyclopentane-1,3'-dibenzo[b,e][1,4]diazepin]-1'(2'H)-one] here?
A: The IC50 was 250 nM.

Q: For `Cc1ccc2c(c1)NC(c1c(F)cccc1Cl)C1C(=O)CCC1=N2` (configuration not stated) [10-(2-chloro-6-fluorophenyl)-7-methyl-2,3,9,10-tetrahydrobenzo[b]cyclopenta[e][1,4]diazepin-1(4H)-one], which IC50 is on record?
A: The IC50 was 10000 nM.

Q: How did the IC50 turn out when `Cc1ccc2c(c1)NC(c1c(F)cccc1Cl)C1C(=O)CC3(CCCC3)CC1=N2` (configuration not stated) [11'-(2-chloro-6-fluorophenyl)-8'-methyl-4',5',10',11'-tetrahydrospiro[cyclopentane-1,3'-dibenzo[b,e][1,4]diazepin]-1'(2'H)-one] was run?
A: Its IC50 is 280 nM.

Q: How did the IC50 turn out when `CC1(C)CC(=O)C2C(=Nc3ccc(C#N)cc3NC2c2c(F)cccc2Cl)C1` (configuration not stated) [11-(2-chloro-6-fluorophenyl)-3,3-dimethyl-1-oxo-2,3,4,5,10,11-hexahydro-1H-dibenzo[b,e][1,4]diazepine-8-carbonitrile] was run?
A: The IC50 was 1300 nM.

Q: Which IC50 does the source give for `CC1(C)CC(=O)C2C(=Nc3ccc(C(N)=O)cc3NC2c2c(F)cccc2Cl)C1` (configuration not stated) [11-(2-chloro-6-fluorophenyl)-3,3-dimethyl-1-oxo-2,3,4,5,10,11-hexahydro-1H-dibenzo[b,e][1,4]diazepine-8-carboxamide] here?
A: The IC50 was 10000 nM.

Q: `CC1(C)CC(=O)C2C(=Nc3ccc(C(=O)O)cc3NC2c2c(F)cccc2Cl)C1` (configuration not stated) [11-(2-chloro-6-fluorophenyl)-3,3-dimethyl-1-oxo-2,3,4,5,10,11-hexahydro-1H-dibenzo[b,e][1,4]diazepine-8-carboxylic acid] was tested. Which IC50 did it give?
A: Its IC50 is 10000 nM.

Q: For `CC1(C)CC(=O)C2C(=Nc3ccc(OC(F)(F)F)cc3NC2c2c(F)cccc2Cl)C1` (configuration not stated) [11-(2-chloro-6-fluorophenyl)-3,3-dimethyl-8-(trifluoromethoxy)-2,3,4,5,10,11-hexahydro-1H-dibenzo[b,e][1,4]diazepin-1-one], which IC50 is on record?
A: The IC50 was 1300 nM.

Q: How did the IC50 turn out when `CC1(C)CC(=O)C2C(=Nc3ccc(O)cc3NC2c2c(F)cccc2Cl)C1` (configuration not stated) [11-(2-chloro-6-fluorophenyl)-8-hydroxy-3,3-dimethyl-2,3,4,5,10,11-hexahydro-1H-dibenzo[b,e][1,4]diazepin-1-one] was run?
A: The IC50 was 10000 nM.

Q: For `Cc1ccc2c(c1)NC(c1ccccc1Cl)C1C(=O)CC(C)(C)CC1=N2` (configuration not stated) [11-(2-chlorophenyl)-3,3,8-trimethyl-2,3,4,5,10,11-hexahydro-1H-dibenzo[b,e][1,4]diazepin-1-one], which IC50 is on record?
A: Its IC50 is 280 nM.

Q: With `Cc1ccc2c(c1)NC(c1ccccc1F)C1C(=O)CC(C)(C)CC1=N2` (configuration not stated) [11-(2-fluorophenyl)-3,3,8-trimethyl-2,3,4,5,10,11-hexahydro-1H-dibenzo[b,e][1,4]diazepin-1-one] as the compound, how does the IC50 read?
A: The IC50 was 1300 nM.

Q: With `Cc1ccc2c(c1)NC(c1ccccc1C(F)(F)F)C1C(=O)CC3(CCCC3)CC1=N2` (stereo not drawn) [(-)-8'-methyl-11'-(2-(trifluoromethyl)phenyl)-4',5',10',11'-tetrahydrospiro[cyclopentane-1,3'-dibenzo[b,e][1,4]diazepin]-1'(2'H)-one] as the compound, how does the IC50 read?
A: Its IC50 is 96 nM.
